This note sets out measurements from ChEMBL document CHEMBL1772943, “Potent, selective, and orally available benzoisothiazolone phosphomannose isomerase inhibitors as probes for congenital disorder of glycosylation Ia” (J Med Chem, 2011).

≈ marks a conversion by molar mass, not a printed value.

The target in one series is T1, Phosphomannomutase 2 (Homo sapiens, UniProt O15305).
T1 sequence (O15305 whole entry): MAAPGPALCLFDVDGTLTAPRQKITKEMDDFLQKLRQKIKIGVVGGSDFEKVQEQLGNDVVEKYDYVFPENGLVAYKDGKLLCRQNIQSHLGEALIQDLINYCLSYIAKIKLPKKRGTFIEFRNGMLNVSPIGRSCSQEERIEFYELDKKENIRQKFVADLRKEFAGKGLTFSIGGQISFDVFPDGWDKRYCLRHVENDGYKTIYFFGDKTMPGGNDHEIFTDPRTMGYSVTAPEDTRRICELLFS
As to the kind of experiment: Inhibition of human purified PMM2.

In series [1] the target is T2, Mannose-6-phosphate isomerase (Homo sapiens, UniProt P34949).
T2 sequence (P34949 whole entry): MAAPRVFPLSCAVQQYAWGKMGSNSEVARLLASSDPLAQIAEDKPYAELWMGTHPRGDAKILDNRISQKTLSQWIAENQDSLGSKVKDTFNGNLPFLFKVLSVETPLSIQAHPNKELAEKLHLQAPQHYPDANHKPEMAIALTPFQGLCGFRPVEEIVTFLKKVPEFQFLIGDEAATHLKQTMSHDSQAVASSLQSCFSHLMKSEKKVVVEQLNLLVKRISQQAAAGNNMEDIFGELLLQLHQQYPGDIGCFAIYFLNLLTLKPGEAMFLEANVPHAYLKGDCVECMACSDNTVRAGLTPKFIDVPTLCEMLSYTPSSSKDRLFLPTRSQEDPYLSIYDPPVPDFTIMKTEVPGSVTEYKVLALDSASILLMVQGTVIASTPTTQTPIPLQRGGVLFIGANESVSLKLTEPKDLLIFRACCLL
As to the kind of experiment: Inhibition of human purified phosphomannose isomerase.

A short description of series [2]: Solubility of the compound at pH 7.4. Format: physicochemical. Conditions: buffer.
The next series in a line: in vivo. The following applies: C57BL/6, mouse, po, 20 mg/kg.
Series [3] is described as follows: Metabolic stability of the compound in mouse liver microsomes assessed as compound remaining at 10 uM after 1 hr by LC/MS/MS analysis. It counts as ADME, Microsome. The following applies: read-out: Stability. A digest of the protocol: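 Mouse liver microsomes at 0.5 mg/ml, test article at 10 μM, duplicate, 37 °C. Aliquots at t=0 and t=1 h; % parent remaining by LC/MS/MS. Positive control phenacetin conversion to acetaminophen; negative control NADPH-deficient mixture.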
In general terms: Liver microsomes are a subcellular fraction often used to study metabolism.

Another series concerns Mus musculus. Briefly: Oral bioavailability in C57BL/6 mouse at 20 mg/kg. It counts as ADME, organism-based. The following applies: in vivo. The gist of the method: (§1)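 C57BL/6 mice, n=3 per dose, dosed 5 mg/kg IV and 20 mg/kg PO. Blood collected at PO 0.5, 1, 2, 4, 6 hr and IV 10 min, 0.5, 1, 2, 4, 6 hr. Plasma separated by centrifugation, stored at -20°C, extracted with 2-fold excess acetonitrile (vortex 3 min, 15 min at 7500g), supernatant analysed by LCMS.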

The nature of series [4]: Half life in C57BL/6 mouse at 20 mg/kg, po. Details: dose 20 mg/kg, route oral. It counts as ADME, organism-based. Conditions: in vivo. The gist of the method:
as §1

Series [5] in a line: AUC (0 to t) in C57BL/6 mouse at 20 mg/kg, po. It counts as ADME, organism-based. The arrangement: dose 20 mg/kg, route oral. Conditions: plasma. The gist of the method:
(§2)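 C57BL/6 mice, n=3 per dose, given single oral dose of 20 mg/kg (5 mg/kg IV arm run in parallel). Animals sacrificed for blood at 0.5, 1, 2, 4 and 6 hr after oral dosing; plasma separated by centrifugation, stored at -20°C, extracted with 2-fold excess acetonitrile, vortexed 3 min, centrifuged 15 min (7500g), supernatant quantified by LCMS.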

The nature of series [6]: Cmax in C57BL/6 mouse at 20 mg/kg, po. It counts as ADME, organism-based. Details: dose 20 mg/kg, route oral. The following applies: in vivo. The gist of the method:
as §2

The next series concerns Liver. As to the kind of experiment: Metabolic stability of the compound in rat liver S9 fraction at 10 uM after 2 hrs by LCMS analysis in presence of GSH transferase. Format: ADME, subcellular. Conditions: s9, 2 h. The gist of the method: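 The reaction was quenched by acetonitrile precipitation, and the supernatant was dried and reconstituted. Positive-ion electrospray LCMS tracked parent compound and GSH conjugates. Run in triplicate, with diclofenac as positive control.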

Series [7] in a line: Metabolic stability of the compound in mouse plasma assessed as compound remaining at 10 uM after 3 hrs by LC/MS/MS analysis. Format: ADME, cell-free. The following applies: read-out: Stability. A digest of the protocol:
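Fresh mouse plasma with test article at 10 μM, run in duplicate at 37 °C. Sampled at t=0 and t=3 h; % parent remaining quantified by LC/MS/MS.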

Another series has as its system HeLa. Briefly: Cytotoxicity against human HeLa cells at 12.5 to 100 uM after 2 hrs. Format: cell-based. The gist of the method:
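HeLa cells at 70% confluency were preincubated with compound for 2 h at 37°C. They were then labelled with 50 μCi/mL ³H-mannose and 5 μCi/mL ³⁵S-Met/Cys for 1 h at 37°C, washed, and lysed in 10 mM Tris pH 7.4 with 1% NP-40. Proteins were precipitated with 10% TCA. ³⁵S incorporation read protein synthesis and toxicity; DMSO-treated cells served as the reference.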

A short description of series [8]: Inhibition of human purified phosphomannose isomerase.

On to `Cc1ccccc1-n1sc2cc(F)ccc2c1=O`, for which, on Phosphomannomutase 2, the 50% inhibitory concentration (IC50) (as a rule, the concentration at which inhibition is half-maximal) was more than 20 µM. Regarding `Cc1ccc(-n2sc3ccccc3c2=O)cc1`, the IC50 against Phosphomannomutase 2 was more than 20 µM; in [1] it was 5.2 µM.

On to `O=c1c2cc(F)ccc2sn1-c1ccccc1`, for which, in series [2], the solubility (commonly the concentration that dissolves in the medium under given conditions) was determined as 3.8 µg/mL (≈ 15.5 µM). In addition, the Tmax (usually the time from dosing to the highest level) in “in vivo” was 0.75 h. In series [3], the remaining at 1 h, 10 µM turned out to be 85%. Besides, the F with Mus musculus turned out to be 35%. Besides, the half-life – broadly, the time needed for the level to fall by half in the phase considered – in series [4] was 1.3 h. Moreover, in series [5], the area under the curve AUC(0-t) (in general, the area under the concentration-time curve up to a stated or last time point) came out at 0.305 µM·h. Also, the peak level in series [6] (Cmax) was 162 nM. The Stability result with Liver is “Stable”. The remaining at 3 h, 10 µM in series [7] was determined as 99%. The IC50 against Phosphomannomutase 2 was more than 80 µM. Further, in the series on HeLa, the Activity result was “Non-toxic”. `Cc1ccc(C)c(-n2sc3ccccc3c2=O)c1` registered a concentration for half-maximal inhibition (IC50) in series [1] of 6.6 µM. That is a single-digit micromolar value. Take `O=c1c2cc(F)ccc2sn1-c1ccc(F)cc1`: the 50% inhibitory concentration (IC50) against Phosphomannomutase 2 is more than 80 µM.

On to `Cc1ccc(C)c(-n2sc3ccc(F)cc3c2=O)c1`, for which the solubility in series [2] turned out to be 11 µg/mL (≈ 40.2 µM). For the same molecule, the remaining at 1 h, 10 µM in [3] came to 81%. For the molecule `Cc1ccc(C)c(N2Cc3ccccc3C2=O)c1`, the IC50 in [1] was more than 10 µM. For the molecule `O=c1c2ccccc2sn1-c1cccc(Cl)c1`, at Phosphomannomutase 2, the IC50 is more than 20 µM.

Regarding `Cc1cccc(-n2sc3ccccc3c2=O)c1`, the half-inhibitory concentration (IC50) on Phosphomannomutase 2 is more than 20 µM. Molecule `O=c1c2cc(F)ccc2sn1-c1ccccc1F` gave a half-inhibitory concentration (IC50) against Phosphomannomutase 2 of more than 20 µM. As to `O=c1c2cc(F)ccc2sn1-c1ccc(Cl)cc1`, the half-inhibitory concentration (IC50) against Phosphomannomutase 2 was more than 20 µM. Turning to `O=c1c2ccccc2sn1-c1ccc2ccccc2c1`, the IC50 at Phosphomannomutase 2 is more than 20 µM. On the same count and under the same terms, for `O=c1c2ccccc2sn1-c1cccc(I)c1` the value was more than 20 µM; for `CN(C)c1cccc(-n2sc3ccccc3c2=O)c1`, more than 20 µM.

Molecule `O=c1c2ccccc2sn1-c1cccc(C(F)(F)F)c1` came in with a concentration for half-maximal inhibition (IC50) at Phosphomannomutase 2 of 13.9 µM. That is a double-digit micromolar value.

`COc1cccc(-n2sc3ccccc3c2=O)c1` had an IC50 against Phosphomannomutase 2 of more than 10 µM. Take `O=c1c2ccccc2sn1-c1ccc(C(F)(F)F)cc1`: the half-inhibitory concentration (IC50) (at Phosphomannomutase 2; in series [1]) was more than 20 µM each time. As to `CN(C)c1ccc(-n2sc3ccccc3c2=O)cc1`, the IC50 on Phosphomannomutase 2 amounted to 13.3 µM; in [1] it was 1.9 µM. `O=c1c2cc(F)ccc2sn1-c1cccc(F)c1` registered an IC50 against Phosphomannomutase 2 of more than 20 µM. For `CC(C)(C)c1ccc(-n2sc3ccccc3c2=O)cc1`, in series [2], the solubility came to 2.5 µg/mL (≈ 8.82 µM). Besides, the remaining at 1 h, 10 µM in series [3] came to 62%. The remaining at 3 h, 10 µM in [7] worked out at 10%. Besides, the half-inhibitory concentration (IC50) at Phosphomannomutase 2 is more than 20 µM. For the same molecule, the Activity result in the series on HeLa is given as “Non-toxic”. Turning to `CCOC(=O)c1ccc(-n2sc3ccccc3c2=O)cc1`, at Phosphomannomutase 2, the IC50 was more than 20 µM. In [2], `Cc1ccc(C)c(-n2sc3cc(F)ccc3c2=O)c1` gave a solubility of 22.5 µg/mL (≈ 82.3 µM). In addition, in series [3], the remaining at 1 h, 10 µM was 82.3%. In addition, the remaining at 3 h, 10 µM in series [7] is 48%. This molecule had a 50% inhibitory concentration (IC50) in series [1] of 1 µM. With `O=C1c2ccccc2SC1c1ccccc1` (stereo not drawn), the IC50 in [1] was more than 10 µM. In the case of `NC(=O)C1(NC(=O)CCCNc2ccc(Cl)cc2Cl)Cc2ccccc2C1`, in [1], half-maximal inhibition (IC50) required 50 µM.

Consider `NC(=O)C1(NC(=O)CCCSc2ccc(Cl)cc2Cl)Cc2ccccc2C1`, for which it took 14 µM to reach half-maximal inhibition in series [1] (IC50).

Regarding `NC(=O)C1(NC(=O)CCCOc2ccc(Cl)cc2Cl)Cc2ccccc2C1`, in [8], the half-maximal inhibitory concentration (IC50) was found to be 40 µM. Regarding `O=c1c2ccccc2sn1-c1ccc(Cl)cc1`, the IC50 against Phosphomannomutase 2 is more than 20 µM.
